Data reported in PubChem BioAssay.
Calls of active or inactive are those of the source.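 Rule for the calls, unless noted: active = viability at or below 10% of carrier control in both of two separate runs; inconclusive = viability at or below 10% in only one of the two runs; inactive = the rest.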

How the values were obtained:
[1] = Her2 expression decrease, cell viability multiplex – SKBR3 breast tumor cells, AlphaScreen, ATP viability, primary screen (AID 461;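 active = Her2 level under about 52% in both replicate screens, with viability over 70% of control, limit read from the data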;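 for Her2 level: lower value means less Her2 protein in the cells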;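 for viability: percent of carrier control wells set as 100% viability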); settings: SKBR3 Her2 protein level, 18-24 h, measured here: SKBR3 viability, ATP luminescence, at 10 µM
[2] = target: Receptor tyrosine-protein kinase erbB-2 (Homo sapiens) (UniProt P04626); experiment: as above; settings: 18-24 h, at 10 µM, stronger effect = lower value
Sequence of Receptor tyrosine-protein kinase erbB-2 (Homo sapiens) (P04626 whole entry, looked up): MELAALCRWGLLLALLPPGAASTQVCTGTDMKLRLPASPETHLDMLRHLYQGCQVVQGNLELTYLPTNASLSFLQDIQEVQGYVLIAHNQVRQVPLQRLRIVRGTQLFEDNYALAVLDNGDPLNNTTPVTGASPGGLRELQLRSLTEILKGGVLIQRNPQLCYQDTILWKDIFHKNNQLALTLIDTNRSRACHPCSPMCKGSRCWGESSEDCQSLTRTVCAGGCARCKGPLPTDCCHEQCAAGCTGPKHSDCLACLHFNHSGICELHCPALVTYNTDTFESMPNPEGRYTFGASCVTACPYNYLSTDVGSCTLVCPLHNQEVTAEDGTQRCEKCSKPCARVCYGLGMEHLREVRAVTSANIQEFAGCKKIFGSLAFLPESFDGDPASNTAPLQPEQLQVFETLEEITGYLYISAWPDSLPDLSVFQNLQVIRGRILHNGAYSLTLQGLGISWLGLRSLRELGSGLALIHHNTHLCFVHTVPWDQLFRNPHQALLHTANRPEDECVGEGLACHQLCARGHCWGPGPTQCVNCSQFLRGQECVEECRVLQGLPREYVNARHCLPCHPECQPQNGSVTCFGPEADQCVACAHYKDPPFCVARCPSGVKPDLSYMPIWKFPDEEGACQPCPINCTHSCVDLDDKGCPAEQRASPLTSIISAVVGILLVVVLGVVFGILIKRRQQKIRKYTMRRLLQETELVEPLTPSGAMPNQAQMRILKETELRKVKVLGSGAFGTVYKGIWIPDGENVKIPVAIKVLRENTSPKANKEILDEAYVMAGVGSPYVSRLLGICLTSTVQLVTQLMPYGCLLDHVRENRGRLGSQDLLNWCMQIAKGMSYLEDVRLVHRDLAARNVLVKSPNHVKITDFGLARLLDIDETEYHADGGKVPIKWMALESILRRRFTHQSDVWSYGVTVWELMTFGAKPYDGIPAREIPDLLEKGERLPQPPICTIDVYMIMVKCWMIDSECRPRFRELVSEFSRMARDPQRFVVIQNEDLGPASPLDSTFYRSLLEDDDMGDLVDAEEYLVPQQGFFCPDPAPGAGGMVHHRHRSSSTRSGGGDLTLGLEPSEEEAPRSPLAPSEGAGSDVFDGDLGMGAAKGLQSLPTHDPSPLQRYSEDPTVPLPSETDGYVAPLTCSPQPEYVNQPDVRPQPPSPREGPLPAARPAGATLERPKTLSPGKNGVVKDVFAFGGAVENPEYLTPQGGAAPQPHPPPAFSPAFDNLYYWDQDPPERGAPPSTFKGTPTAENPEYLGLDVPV

[3] = reduced viability of SK-BR-3 breast cancer cells – cell-based, 24 h, human, pilot screen (AID 572); settings: SK-BR-3 viability, CellTiter-Glo luminescence, at 10 µM, stronger effect = lower value;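 note: compound exposure lasted between 18 and 24 h rather than exactly 24 h; 100% = carrier-treated control wells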
[4] = HUVEC growth inhibition – cell-based, human, primary screen (AID 575;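 active = viability at or below 30% in both replicate assays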;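 note: 100% = median of untreated cell wells with 0.1% DMSO on each plate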); settings: HUVEC proliferation, CellTiter-Glo luminescence, 72 h; at 10 µM; stronger effect = lower value
Method in brief: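 Test system – primary HUVEC, no more than 12 passages · Dosing – one dose, 10 µM final, 0.1% DMSO · Times – 72 h treatment at 37 °C · Measured by – ATP-based CellTiter-Glo luminescent read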

[5] = MRP1 drug-resistance reversers in H69AR cells – cell-based, doxorubicin co-treatment, pilot screen (AID 601;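 active = viability loss from added drug above about 55%, and viability with drug at most 40%, in both replicates, limit read from the data, passing the limit was not always enough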); settings: CellTiter-Glo, 72 h, at 10 µM; for differential viability (reversal): stronger effect = higher value
[6] = yeast transport mutant growth inhibition pilot in 384-well plates, post-Golgi transport modulator project (AID 636; in the data active = inhibition above about 31%); settings: absorbance 615 nm, about 18 h, stronger effect = higher value
[7] = growth suppression of yeast trafficking mutant, preliminary HTS, modulators of trafficking downstream of Golgi apparatus project, 1536-format plate, OD 615 nm (AID 637; in the data active = inhibition above about 30%); settings: yeast transport mutant growth, absorbance 615 nm, 18 h; stronger effect = higher value
[8] = H69AR cells + 2 uM doxorubicin, measured here: viability with 2 uM doxorubicin, stronger effect = lower value
[9] = H69AR cells, compound alone cytotoxicity

Row | Compound | viability [1] [%] | Her2 level [2] | viability [3] | viability [4] | differential viability (reversal) ([5]; H69AR cells + 2 uM doxorubicin) | viability [5, 8] [%] | viability [5, 9] [%] | inhibition [6] | inhibition [7]
1 | Cc1ccccc1OCC(O)CN (stereo not given) | 74 | 90% (inactive) | 74% (inactive) | 15.3% (active) | -5.69% (inactive) | 25 | 19.3 | 3.64% (inactive) | -6.03% (inactive)
2 | CCn1c2ccccc2c2cc(NC(=O)Cc3ccc(S(=O)(=O)N4CCOCC4)s3)ccc21 | 83 | 76.5% (inactive) | 83% (inactive) | 9.02% (active) | -10.1% (inactive) | 60.2 | 50.1 | -1.84% (inactive) | -2.73% (inactive)
3 | COc1cc(-c2noc(-c3ccccc3C(=O)NCc3ccco3)n2)cc(OC)c1OC | 79 | 72.5% (inactive) | 79% (inactive) | 55.6% (inactive) | -6.29% (inactive) | 65.2 | 59 | -5.14% (inactive) | 1.11% (inactive)
4 | C=CCn1c(COc2ccc(Cl)cc2)nnc1SCC(=O)N1CC(=O)Nc2ccccc21 | 92 | 76.5% (inactive) | 92% (inactive) | 65.5% (inactive) | -10.9% (inactive) | 73.5 | 62.7 | -5.2% (inactive) | -3.02% (inactive)
5 | OC(CN1CCOCC1)Cn1c(-c2cccc(Cl)c2)nc2ccccc21 (stereo not given) | 100 | 80% (inactive) | 100% (inactive) | 54.4% (inactive) | -47.5% (inactive) | 66 | 18.5 | -6.75% (inactive) | -1.11% (inactive)
6 | COc1ccc(-c2noc(CCC(=O)NCCCN3CCC(Cc4ccccc4)CC3)n2)cc1 | 87.5 | 77% (inactive) | 87.5% (inactive) | 33.1% (inactive) | -1.48% (inactive) | 64.4 | 63 | 1.05% (inactive) | -6% (inactive)
7 | CCN(CC)CC(=O)Nc1ccc(-c2nc3cc(NC(=O)CN(CC)CC)ccc3o2)cc1 | 91 | 82.5% (inactive) | 91% (inactive) | 3.96% (active) | -14.4% (inactive) | 58.6 | 44.2 | -2.13% (inactive) | -9.34% (inactive)
8 | CCC(Sc1nc2n[nH]c(C)c2c(=N)n1-c1cc(Cl)ccc1C)C(=O)N1CCOCC1 (stereo not given) | 92.5 | 96% (inactive) | 92.5% (inactive) | 71.2% (inactive) | 29.3% (inactive) | 17 | 46.3 | 2.37% (inactive) | -10% (inactive)
9 | CCOC(=O)c1oc2ccccc2c1NC(=O)c1cccc(OC)c1OC | 96.5 | 100% (inactive) | 96.5% (inactive) | 51% (inactive) | -68.6% (inactive) | 88.2 | 19.6 | -2.99% (inactive) | -2.22% (inactive)
10 | CCc1cc2c(=O)c(-c3ccc4c(c3)OCCO4)coc2cc1OC(=O)c1ccco1 | 72.5 | 68% (inactive) | 72.5% (inactive) | 64.3% (inactive) | -13.3% (inactive) | 63.9 | 50.5 | -3.29% (inactive) | 2.79% (inactive)
11 | CCCc1nc2ccccc2c(=O)n1NC(=O)c1c(O)c2cccc3c2n(c1=O)CCC3 | 113 | 87.5% (inactive) | 113% (inactive) | 83.5% (inactive) | -6.06% (inactive) | 72.1 | 66 | -5.2% (inactive) | 14.1% (inactive)
12 | Cc1ccc2c(C)nc(Nc3nc(CSc4nnnn4-c4ccccc4)cc(=O)[nH]3)nc2c1 | 98 | 80% (inactive) | 98% (inactive) | 48.6% (inactive) | -27.3% (inactive) | 78 | 50.7 | -5.47% (inactive) | 1.31% (inactive)
13 | CCCCCSc1nc2c(cnn2-c2ccccc2)c(=O)[nH]1 | 99 | 93.5% (inactive) | 99% (inactive) | 45.2% (inactive) | -3.82% (inactive) | 50.1 | 46.3 | -5.26% (inactive) | -0.17% (inactive)
14 | CC(C)(C)n1nnnc1C(c1ccccc1)N1CCc2ccccc2C1 (stereo not given) | 107 | 82% (inactive) | 107% (inactive) | 42% (inactive) | 5.93% (inactive) | 43.4 | 49.3 | -7.26% (inactive) | -2.7% (inactive)
15 | COc1ccc(Br)cc1C1N2CC3(C)CN1CC(C)(C2)C3=O (stereo not given) | 114 | 89.5% (inactive) | 114% (inactive) | 97.1% (inactive) | -33% (inactive) | 87.3 | 54.3 | -5.97% (inactive) | -3.61% (inactive)
